Granule exo inh: LAMP-1 surface exposure blockers, TALL-104 cells – cell-based, flow cytometry, MLPCN library, primary screen; AID 651702, 2012; TALL-104 LAMP-1 surface exposure; cells stimulated with thapsigargin and PMA; hit rate 0.66% among 360,000; inhibition, % at 10 µM;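 active = inhibition above about 55%, limit read from the data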
ARFGAP1 inhibitor: inhibitors of rat ARFGAP1 GAP activity, primary screen, biochemical, fluorescence polarization, GDP tracer | ADP-ribosylation factor GTPase-activating protein 1 (Rattus norvegicus), Q62848 | Arfgap1-stimulated ARF1 GTP hydrolysis, GDP FP detection | inhibition, % at 16.5 µM | hit rate 0.26% among 360,000 | AID 651572, 2012;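 active = inhibition above a per-plate limit, mean inhibition of low control wells plus 3 SD, cut at about 25% in these data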
Target sequence (Q62848 1-136 limits assumed): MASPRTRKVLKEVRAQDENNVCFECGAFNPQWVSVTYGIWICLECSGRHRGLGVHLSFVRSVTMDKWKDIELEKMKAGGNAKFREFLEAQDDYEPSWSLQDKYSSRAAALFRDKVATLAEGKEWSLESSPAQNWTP
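Material: rat Arfgap1 GAP domain (His6, aa 1-136), purified enzyme. Also added: human ARF1(Δ1-17)-GTP substrate. Compound dosing: 16.5 µM single point, 1.26% DMSO. Timing: enzyme reaction 120 min at 25 °C after 20 min preincubation. Signal: GDP detection by fluorescence polarization. Read-out basis: percent inhibition of GAP-stimulated GDP formation, scaled between DMSO and no-Arfgap1 medians.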
V-ATPase pH: regulators of yeast V-ATPase proton pumping, primary screen, pHLuorin cytosolic pH fluorescence | AID 504577, 2011 | hit rate 0.37% among 350,000 | S. cerevisiae | response, % at 10 µM; in the data active = response mostly above about 7.3%, no sharp cut-off; inactive = mostly below about 5.4%; also: actives read high
ASAP1 inh: inhibitors of human ASAP1 ArfGAP activity, primary screen, biochemical, fluorescence polarization; inhibition, % at 16.5 µM; AID 624377, 2012; hit rate 0.19% among 360,000; ASAP1-stimulated ARF1 GTP hydrolysis, GDP FP detection; in the data active = inhibition above about 25%
Target sequence (Q9ULH1 325-724 limits assumed): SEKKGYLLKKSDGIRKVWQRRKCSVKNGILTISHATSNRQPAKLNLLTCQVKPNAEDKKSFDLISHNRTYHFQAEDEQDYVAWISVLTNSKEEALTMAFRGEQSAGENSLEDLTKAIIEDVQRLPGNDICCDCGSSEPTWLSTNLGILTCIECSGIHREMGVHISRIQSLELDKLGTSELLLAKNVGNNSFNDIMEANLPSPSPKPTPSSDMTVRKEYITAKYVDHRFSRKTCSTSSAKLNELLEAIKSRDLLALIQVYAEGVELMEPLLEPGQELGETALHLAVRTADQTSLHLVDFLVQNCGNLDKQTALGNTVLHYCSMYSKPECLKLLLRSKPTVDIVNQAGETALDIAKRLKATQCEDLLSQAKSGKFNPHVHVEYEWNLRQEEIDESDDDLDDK
NRP1-CendR mod: modulators of CendR peptide binding to NRP-1, primary screen, biochemical, fluorescence polarization, uHTS | Neuropilin-1 (Homo sapiens), O14786 | FAM-RPARPAR peptide binding to NRP-1 | inhibition, % at 25 µM | hit rate 0.85% among 360,000;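 active = inhibition or corrected inhibition above about 18%, plus a signal ratio from 0.5 to 1.5, limit read from the data, passing the limit was not always enough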
Large screens that a line does not name were inactive; ! = repeats disagree. Shown are actives, neighbours in structure and some others; about 2.2% of the full set was active somewhere.

CCN(CC)S(=O)(=O)c1ccc(N=NC2=C(O)CC(C)(C)CC2=O)cc1	none
Cc1ccc(S(=O)(=O)N2CCN(C(=O)Cc3ccccc3)CC2)cc1C	NRP1-CendR mod 23
C=C1CCN([C@@H](CC(C)C)C(=O)NCc2ccc(Cl)cc2)S(=O)(=O)c2ccccc21	none
CCCNC(=O)c1ccc2c(=O)c(O)c(C)[nH]c2c1	NRP1-CendR mod 21
C=C1CCN([C@@H](CC(C)C)C(=O)NCc2ccc(Cl)c(Cl)c2)S(=O)(=O)c2ccccc21	NRP1-CendR mod 32
O=C1[C@@H](Oc2ccccc2)[C@@H](c2cnc3ccccc3c2)N1c1ccccc1	none
CCn1c(N)c(C(=O)NCc2cccnc2)sc1=S	NRP1-CendR mod 26
CCCCC1CCCOC(C(=O)NCCNCCO)(C(F)(F)F)C1 (configuration not stated)	none
CC(C)(CNc1ccc(S(=O)(=O)C(F)(F)F)cc1[N+](=O)[O-])N1CCOCC1	none
Cc1onc(-c2ccccc2)c1C(=O)OCC(=O)c1ccc(F)cc1	none
COc1cc(C)cc(C(=O)O)c1C1=C(O)c2cccc(O)c2C(=O)C1=O	NRP1-CendR mod 28
Cc1ncc(C(O)c2ccccc2)n1Cc1ccccc1 (configuration not stated)	none
CNC(=O)Nc1ccccc1C(=O)NCc1ccccc1	NRP1-CendR mod 27
O=C(CCNC(=O)c1ccc(Br)cc1)Nc1ccc(S(=O)(=O)N2CCOCC2)cc1	none
Cc1onc(-c2ccccc2)c1C(=O)N1CCCC1	NRP1-CendR mod 21
Cc1ccc(S(=O)(=O)N/N=C\c2cn(CC(N)=O)c3ccccc23)cc1C	NRP1-CendR mod 25
N/C(=N\OC(=O)/C=C/c1ccccc1)c1ccccn1	none
O=C(N[C@H](Cc1ccccc1)C(=O)N1CCN(c2ccc(Cl)cn2)CC1)[C@H]1O[C@@H](n2ccc(=O)[nH]c2=O)[C@H](O)[C@@H]1O	none (no result: Granule exo inh, V-ATPase pH, NRP1-CendR mod)
Cn1nc(C(=O)Nc2ccccc2)c2c1-c1ccccc1S(=O)(=O)C2	V-ATPase pH 14.0
O=C1OCC(c2ccccc2)=C1c1ccccc1	none
COC(=O)C[C@H]1c2cc(C(F)(F)F)ccc2S(=O)(=O)N1C1CCCC1	NRP1-CendR mod 24.1
CCCS(=O)(=O)N1CCC(Cc2ccc(OC)cc2)(C(=O)OCC)CC1	NRP1-CendR mod 39
COCCN1Cc2cc(C(=O)OC)c3c(c2C1=O)c1cc(F)ccc1n3S(=O)(=O)c1cccc(C)c1	none (no result: Granule exo inh, V-ATPase pH, NRP1-CendR mod)
COC(=O)C[C@H]1c2cc(C(F)(F)F)ccc2S(=O)(=O)N1Cc1ccccc1	NRP1-CendR mod 25.3
O=C(O)CN1C(=O)c2cccc3c(Br)ccc1c23	none
Cc1cccc(N(C)c2ncnc3onc(-c4ccc(F)cc4)c23)c1C	NRP1-CendR mod 22
c1ccn2c(SCc3ccc4c(c3)OCO4)nnc2c1	NRP1-CendR mod 24
O=C1c2ccccc2-c2onc3ccc(Oc4ccccc4)c1c23	Granule exo inh 85
CCOC(=O)N1CCN(C(C(=O)NC2CCCC2)c2cccc(OC)c2OC)CC1 (configuration not stated)	none (no result: V-ATPase pH)
CCN1C(=O)C(=O)c2cc(C)ccc21	NRP1-CendR mod 34
CC(C)(C)C(=O)/C=c1\s/c(=C\c2ccc(-c3ccc([N+](=O)[O-])cc3)o2)c(=O)n1CC(=O)NC(N)=O	Granule exo inh 58
CCCCCCCCNS(=O)(=O)CCNCc1ccccc1OC	none
CCCCc1ccc(S(=O)(=O)N2CCC3(CC2)OCCO3)cc1	NRP1-CendR mod 33
CCC1(c2ccc(F)cc2)NC(=O)N(CC(=O)Nc2cccc(S(=O)(=O)N3CCCCC3)c2)C1=O (configuration not stated)	NRP1-CendR mod 31.0
CC(=O)OC[C@@H]1CN(Cc2cccc(C(F)(F)F)c2)C[C@H](n2cnc3c(NCc4ccco4)ncnc32)O1	NRP1-CendR mod 40 (no result: V-ATPase pH)
O=C(CCCC(=O)OCC(=O)c1cccs1)Nc1ccc(Oc2ccccc2)cc1	NRP1-CendR mod 23
Cc1cc2c(cc1C)NC(c1nc3ccccc3[nH]1)C1=C(CC(C)(C)CC1=O)N2 (configuration not stated)	NRP1-CendR mod 29 (no result: V-ATPase pH)
Nc1ccn([C@@H]2O[C@H](C(=O)N[C@H](Cc3ccccc3)C(=O)N3CCC(F)(F)CC3)[C@@H](O)[C@H]2O)c(=O)n1	none (no result: Granule exo inh, V-ATPase pH, NRP1-CendR mod)
O=C1C2C3C=CC(CO)(O3)C2C(=O)N1c1ccccc1-c1ccccc1 (configuration not stated)	Granule exo inh 63.5 (no result: ARFGAP1 inhibitor, ASAP1 inh)
Cc1ccc(S(=O)(=O)N2CCN(C(=O)CCn3cncn3)CC2)cc1C	none
CC(=O)Nc1ccc(NC(=O)c2ccccc2-n2cnnn2)cc1	none
CN(C)CCN1CCN(C2CN(Cc3ccc([N+](=O)[O-])cc3)S(=O)(=O)C2)CC1 (configuration not stated)	NRP1-CendR mod 22.2 (no result: V-ATPase pH)
O=C1CCCc2ccccc2N1Cc1ccccc1Cl	ARFGAP1 inhibitor 25
COc1ccc(CCNC(=O)c2coc(=O)c(Br)c2)cc1	none (no result: Granule exo inh, V-ATPase pH, NRP1-CendR mod)
COc1ccc(C(CNC(=O)c2cc(S(=O)(=O)N3CCN(c4ccccc4)CC3)ccc2Cl)N(C)C)cc1 (configuration not stated)	none
COc1ccc(C(C)C)cc1-c1cc(C(=O)NCc2cc(C(F)(F)F)cc(C(F)(F)F)c2)[nH]n1	none (no result: V-ATPase pH)
COc1ccc(OCC(=O)O/N=C(\N)Cc2ccc(Cl)cc2)cc1	none
COc1ccccc1C(=O)OCC(=O)NC1CCCC1	V-ATPase pH 258.9
Cc1ccc2nc(SCC(=O)NC3CCCC3)nc(=O)n2c1	none
Cc1ccccc1Oc1ccc2c(c1)[C@@H]1C[C@H](N(C)C(=O)Nc3cc(Cl)cc(Cl)c3)[C@H]([C@H](C)O)C(=O)N1CC2	NRP1-CendR mod 35.1
CCSc1ncnc2c1oc1ccccc12	none
O=C(N/N=C/c1cccc([N+](=O)[O-])c1)c1ccc2c(c1)OCCO2	none
CC1(c2ccccc2)CC(C)(C)n2c(O)c(C3=NC(=S)NC3=O)c3cccc1c32 (configuration not stated)	NRP1-CendR mod 26
O=C(COc1ccc2ccccc2c1)N/N=C/c1ccccn1	NRP1-CendR mod 37
O=C(NCCCn1ccnc1)c1nn2c(C(F)(F)F)cc(-c3ccc(Br)cc3)nc2c1Cl	NRP1-CendR mod 30
CN(C)CCCN1C(=O)c2cccc3c(Br)ccc(c23)C1=O	NRP1-CendR mod 24.8
Cc1cc(Cl)ccc1NC(=O)c1ccc2c(c1)CCN2S(C)(=O)=O	NRP1-CendR mod 16

Screening results from PubChem.
